Experimental findings from ChEMBL document CHEMBL3632598, “Stereospecific inhibition of nitric oxide production in macrophage cells by flavanonols: Synthesis and the structure-activity relationship” (Bioorg Med Chem, 2015) are described below.

Counter-ions that a name gives are not always drawn. Bounds are passed on as bounds.

The subject of data set [1] is RAW264.7. Briefly: Antiinflammatory activity in mouse RAW264.7 cells assessed as inhibition of LPS-induced nitric oxide production at 100 uM pre-incubated for 2 hrs before LPS stimulation for 16 hrs by Griess method. It counts as functional. The procedure, abridged:
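RAW 264.7 cells (1.6 × 10^6 cells/mL) in F-12 Ham medium with 10% FBS, glutamate and penicillin-streptomycin. Compounds were given as DMSO stock diluted 1:100 in medium, final 100 µM, and concentration was checked by UV absorbance. After 2 h at 37 °C, LPS was added to a final 100 ng/mL and cells were incubated 16 h. Aminoguanidine was the positive control; mean ± S.D., n = 3.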

Data set [2] in a line: Antioxidant activity assessed as DPPH radical scavenging activity after 30 mins by spectrophotometry. The format is physicochemical. A general note: DPPH is a stable violet radical that fades when it is reduced.
The test system of data set [3] is RAW264.7. Kind of data set: Cytotoxicity against mouse RAW264.7 cells assessed as cell viability at 100 uM pre-incubated for 2 hrs before LPS stimulation for 16 hrs followed by 4 hrs incubation by alamar blue assay. The conditions noted are these: raw264.7, 100 µM. It counts as cell-based. The procedure, abridged:
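Viability was read on the RAW 264.7 cells left after supernatant removal in the LPS/NO assay (100 µM compound, 2 h pre-incubation, LPS 100 ng/mL for 16 h). AlamarBlue was added and plates were incubated 4 h at 37 °C. Absorbance was read at 570 nm (reference 655 nm).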
For orientation: The colour change of resazurin is a common sign of viable cells or microbes.

Usually inhibition stands for the change of the read-out against control, counted positive when it falls. The term EC50 denotes the midpoint of the concentration-response curve. Consider `O=C1c2c(O)cc(O)cc2O[C@@H](c2ccc(O)cc2)[C@@H]1O`, for which the inhibition at 100 µM in the data set with RAW264.7 [1] is below 10%. The EC50 in data set [2] is above 100 µM.
As for `O=C1c2c(O)cc(O)cc2O[C@@H](c2ccc(O)c(O)c2)[C@@H]1O`, the inhibition at 100 µM in the data set with RAW264.7 [1] was below 10%. For the same compound, the EC50 in data set [2] came out at 12.6 µM.
In the case of `O=C(O)c1cc(O)c(O)c(O)c1`, the EC50 in data set [2] is 10 µM.
For `O=C1c2c(O)cc(O)cc2O[C@@H](c2ccccc2)[C@@H]1O`, the inhibition at 100 µM with RAW264.7 [1] is below 10%. The EC50 in data set [2] is above 100 µM.
As for `O=C1c2c(O)cc(O)cc2O[C@H](c2ccccc2O)[C@H]1O`, in the data set with RAW264.7 [1], the inhibition at 100 µM was 40%. Also, in data set [2], the EC50 is above 100 µM. The Activity entry in the data set on RAW264.7 [3] is “Non-toxic”.
For `O=C1c2c(O)cc(O)cc2O[C@@H](c2ccccc2O)[C@@H]1O` the same measures were below 15%, above 100 µM and “Non-toxic”.
For `O=C1c2c(O)cc(O)cc2O[C@H](c2cccc(O)c2)[C@H]1O` the same measures were 35%, above 100 µM and “Non-toxic”.
The like results for `O=C1c2c(O)cc(O)cc2O[C@@H](c2cccc(O)c2)[C@@H]1O` were, in that order, below 15%, above 100 µM and “Non-toxic”.
On to `O=C1c2c(O)cc(O)cc2O[C@H](c2cccc(O)c2O)[C@H]1O`, for which the inhibition at 100 µM in the data set with RAW264.7 [1] was 70%. The EC50 in data set [2] stood at 12.5 µM. In the data set with RAW264.7 [3], the Activity entry is “Non-toxic”.
For `O=C1c2c(O)cc(O)cc2O[C@@H](c2cccc(O)c2O)[C@@H]1O` the same measures were 45%, 13.2 µM and “Non-toxic”.
Consider `O=C1c2c(O)cc(O)cc2O[C@@H](c2ccc(O)cc2O)[C@@H]1O`, for which, in the data set with RAW264.7 [1], the inhibition at 100 µM is below 10%. In data set [2], the EC50 was above 100 µM.
Take `O=C1c2c(O)cc(O)cc2O[C@H](c2cc(O)ccc2O)[C@H]1O`: the inhibition at 100 µM in the data set with RAW264.7 [1] amounted to 30%. In data set [2], the EC50 was 24.5 µM. In addition, the Activity entry with RAW264.7 [3] was “Non-toxic”.
Turning to `O=C1c2c(O)cc(O)cc2O[C@@H](c2cc(O)ccc2O)[C@@H]1O`, the inhibition at 100 µM in the data set on RAW264.7 [1] was below 15%. Besides, the EC50 in data set [2] was determined as 25.4 µM. Also, the Activity entry in the data set on RAW264.7 [3] is “Non-toxic”.
Consider `O=C1c2c(O)cc(O)cc2O[C@H](c2cc(O)cc(O)c2)[C@H]1O`, for which, in the data set with RAW264.7 [1], the inhibition at 100 µM is below 10%. For the same compound, in data set [2], the EC50 is above 100 µM.
For `O=C1c2c(O)cc(O)cc2O[C@@H](c2cc(O)cc(O)c2)[C@@H]1O` the same measures were below 10% and above 100 µM.
For `COc1cccc([C@H]2Oc3cc(O)cc(O)c3C(=O)[C@@H]2O)c1` the same measures were below 10% and above 100 µM.
The like results for `COc1cccc([C@@H]2Oc3cc(O)cc(O)c3C(=O)[C@H]2O)c1` were, in that order, below 10% and above 100 µM.
For `COc1ccc([C@@H]2Oc3cc(O)cc(O)c3C(=O)[C@H]2O)cc1`, the inhibition at 100 µM with RAW264.7 [1] is below 10%. For the same compound, the EC50 in data set [2] is above 100 µM.
For `COc1cccc([C@H]2Oc3cc(O)cc(O)c3C(=O)[C@@H]2O)c1OC` the same measures were below 10% and above 100 µM.
For `COc1cccc([C@@H]2Oc3cc(O)cc(O)c3C(=O)[C@H]2O)c1OC` the same measures were below 10% and above 100 µM.
For `COc1ccc([C@H]2Oc3cc(O)cc(O)c3C(=O)[C@@H]2O)c(OC)c1` the same measures were below 10% and above 100 µM.
`COc1ccc([C@@H]2Oc3cc(O)cc(O)c3C(=O)[C@H]2O)c(OC)c1`: the inhibition at 100 µM with RAW264.7 [1] is below 10%. Also, in data set [2], the EC50 was above 100 µM.
For `COc1ccc(OC)c([C@H]2Oc3cc(O)cc(O)c3C(=O)[C@@H]2O)c1` the same measures were below 10% and above 100 µM.
For `COc1ccc(OC)c([C@@H]2Oc3cc(O)cc(O)c3C(=O)[C@H]2O)c1` the same measures were below 10% and above 100 µM.
As to `COc1cc(OC)cc([C@H]2Oc3cc(O)cc(O)c3C(=O)[C@@H]2O)c1`, in the data set with RAW264.7 [1], the inhibition at 100 µM was below 10%. In addition, the EC50 in data set [2] is above 100 µM.
As to `COc1cc(OC)cc([C@@H]2Oc3cc(O)cc(O)c3C(=O)[C@H]2O)c1`, in the data set with RAW264.7 [1], the inhibition at 100 µM was below 10%. Moreover, the EC50 in data set [2] is above 100 µM.
The like results for `COc1ccc([C@H]2Oc3cc(O)cc(O)c3C(=O)[C@@H]2O)cc1` were, in that order, below 10% and above 100 µM.
In the case of `COc1ccccc1C1Oc2cc(O)cc(O)c2C(=O)C1O` (racemic), the inhibition at 100 µM in the data set with RAW264.7 [1] was below 10%. Moreover, the EC50 in data set [2] is above 100 µM.
For `COc1cccc(OC)c1C1Oc2cc(O)cc(O)c2C(=O)C1O` (racemic) the same measures were below 10% and above 100 µM.
The like results for `COc1ccc(C2Oc3cc(O)cc(O)c3C(=O)C2O)cc1OC` (racemic) were, in that order, below 10% and above 100 µM.
Consider `O=C1c2c(O)cc(O)cc2O[C@H](c2ccc(O)c(O)c2)[C@H]1O` [(+)-TAXIFOLIN], for which the inhibition at 100 µM in the data set on RAW264.7 [1] is below 10%. In addition, the EC50 in data set [2] stood at 13.9 µM.
As for `O=C1c2c(O)cc(O)cc2O[C@H](c2ccc(O)cc2)[C@H]1O` [DIHYDROKAEMPFEROL], the inhibition at 100 µM with RAW264.7 [1] was below 10%. Moreover, the EC50 in data set [2] was above 100 µM.
The like results for `O=C1c2c(O)cc(O)cc2O[C@H](c2ccc(O)cc2O)[C@H]1O` [DIHYDROMORIN] were, in that order, below 10% and above 100 µM.
As to `N=C(N)NN` [PIMAGEDINE HYDROCHLORIDE], the inhibition at 100 µM in the data set on RAW264.7 [1] came to 72%.
With `O=C1c2c(O)cc(O)cc2O[C@H](c2ccccc2)[C@H]1O` [PINOBAKSIN], the inhibition at 100 µM with RAW264.7 [1] is below 10%. Further, the EC50 in data set [2] is above 100 µM.
